Experimental data reported in ChEMBL document CHEMBL1926569, “Novel (E)-1-(4-methyl-2-(alkylamino)thiazol-5-yl)-3-arylprop-2-en-1-ones as potent antimicrobial agents” (2011).

Key:
[1] = test system: Aspergillus ochraceus; assay: Ratio of bifonazole to compound for Aspergillus ochraceus ATCC 12066; format: functional
[2] = test system: Aspergillus ochraceus; assay: Ratio of ketoconazole to compound for Aspergillus ochraceus ATCC 12066; format: functional
[3] = test system: Candida albicans; assay: Antifungal activity against Candida albicans isolated from human incubated for 72 hrs followed by serial sub-cultivation for 72 hrs by serial dilution technique; format: functional
In short: (§1)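 MFC: material from 72 h malt broth microdilution wells was serially sub-cultured into fresh broth plates and incubated a further 72 h at 28 °C. Fungicidal concentration is taken from growth after sub-culture. Duplicate, repeated three times.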

[4] = test system: Aspergillus ochraceus; assay: Antifungal activity against Aspergillus ochraceus after 72 hrs by serial dilution technique
[5] = test system: Aspergillus ochraceus; assay: Antifungal activity against Aspergillus ochraceus ATCC 12066 after 72 hrs by serial dilution technique; format: functional; details: ATCC 12066, 72 h
In short: (§2)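 Modified microdilution in 96-well plates. Fungi were kept on malt agar at 4 °C. Spores were washed off in sterile 0.85% saline with 0.1% Tween 80. Compounds were dissolved at 1 mg/ml in 5% DMSO with 0.1% Tween 80 and added to malt broth with inoculum. Plates were shaken at 160 rpm for 72 h at 28 °C. Duplicate, repeated three times.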

[6] = test system: Aspergillus fumigatus; assay: Ratio of ketoconazole to compound for Aspergillus fumigatus isolated from human; format: functional
[7] = test system: Penicillium ochrochloron; assay: Antifungal activity against Penicillium ochrochloron ATCC 9112 after 72 hrs by serial dilution technique; format: functional; details: ATCC 9112, 72 h; in short: as §2
[8] = test system: Trichoderma viride; assay: Antifungal activity against Trichoderma viride IAM 5061 incubated for 72 hrs followed by serial sub-cultivation for 72 hrs by serial dilution technique; format: functional; details: IAM 5061, 72 h; in short: as §1
[9] = test system: Aspergillus flavus; assay: Antifungal activity against Aspergillus flavus ATCC 9643 incubated for 72 hrs followed by serial sub-cultivation for 72 hrs by serial dilution technique; format: functional; details: ATCC 9643, 72 h; in short: as §1
[10] = test system: Trichoderma viride; assay: Ratio of bifonazole to compound for Trichoderma viride IAM 5061; format: functional
[11] = test system: Salmonella typhimurium; assay: Antibacterial activity against Salmonella Typhimurium ATCC 13311 incubated for 24 hrs followed by serial sub-cultivation for 24 hrs by microdilution; format: functional, Salmonella enterica subsp. enterica serovar Typhimurium; details: Salmonella enterica, ATCC 13311, 24 h
In short: (§3)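 MBC: after the 24 h LB broth microdilution (1.0 × 10⁴ CFU per well, 160 rpm), wells were serially sub-cultured into fresh broth plates and incubated a further 24 h. MBC is the lowest concentration with no visible growth, taken as 99.5% killing of the original inoculum. Duplicate, repeated three times.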

[12] = test system: Aspergillus niger; assay: Antifungal activity against Aspergillus niger ATCC 6275 incubated for 72 hrs followed by serial sub-cultivation for 72 hrs by serial dilution technique; format: functional; details: ATCC 6275, 72 h; in short: as §1
[13] = test system: Aspergillus ochraceus; assay: Antifungal activity against Aspergillus ochraceus ATCC 12066 incubated for 72 hrs followed by serial sub-cultivation for 72 hrs by serial dilution technique; format: functional; details: ATCC 12066, 72 h; in short: as §1
[14] = test system: Candida albicans; assay: Antifungal activity against Candida albicans isolated from human after 72 hrs by serial dilution technique; format: functional; in short: as §2
[15] = test system: Micrococcus flavus; assay: Antibacterial activity against Micrococcus flavus ATCC 10240 after 24 hrs by microdilution method; format: functional; details: ATCC 10240, 24 h
In short: (§4)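 Broth microdilution in 96-well plates. Bacterial suspensions were adjusted in sterile saline to 1.0 × 10⁵ CFU/ml, prepared daily and kept at 4 °C. Compound was added to LB broth with 1.0 × 10⁴ CFU per well and shaken at 160 rpm for 24 h at […] (so in the source). MIC is the lowest concentration with no visible growth under a binocular microscope. OD655 was also read. Duplicate, repeated three times.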

[16] = test system: Penicillium ochrochloron; assay: Ratio of bifonazole to compound for Penicillium ochrochloron ATCC 9112; format: functional
[17] = test system: Aspergillus niger; assay: Ratio of bifonazole to compound for Aspergillus niger ATCC 6275; format: functional
[18] = test system: Salmonella typhimurium; assay: Antibacterial activity against Salmonella Typhimurium ATCC 13311 after 24 hrs by microdilution method; format: functional, Salmonella enterica subsp. enterica serovar Typhimurium; details: Salmonella enterica, ATCC 13311, 24 h; in short: as §4
[19] = test system: Bacillus cereus; assay: Antibacterial activity against clinical isolate of Bacillus cereus after 24 hrs by microdilution method; format: functional; in short: as §4
[20] = test system: Penicillium ochrochloron; assay: Ratio of ketoconazole to compound for Penicillium ochrochloron ATCC 9112; format: functional
[21] = test system: Candida albicans; assay: Ratio of bifonazole to compound for Candida albicans isolated from human; format: functional
[22] = test system: Trichoderma viride; assay: Antifungal activity against Trichoderma viride IAM 5061 after 72 hrs by serial dilution technique; format: functional; details: IAM 5061, 72 h; in short: as §2
[23] = test system: Micrococcus flavus; assay: Antibacterial activity against Micrococcus flavus ATCC 10240 incubated for 24 hrs followed by serial sub-cultivation for 24 hrs by microdilution; format: functional; details: ATCC 10240, 24 h; in short: as §3
[24] = test system: Escherichia coli; assay: Antibacterial activity against Escherichia coli ATCC 35210 after 24 hrs by microdilution method; format: functional; details: ATCC 35210, 24 h; in short: as §4
[25] = test system: Pseudomonas aeruginosa; assay: Ratio of ampicillin MIC to compound MIC for Pseudomonas aeruginosa ATCC 27853; format: functional
[26] = test system: Candida albicans; assay: Ratio of ketoconazole to compound for Candida albicans isolated from human; format: functional
[27] = test system: Listeria monocytogenes; assay: Antibacterial activity against Listeria monocytogenes NCTC 7973 incubated for 24 hrs followed by serial sub-cultivation for 24 hrs by microdilution; format: functional; details: NCTC 7973, 24 h; in short: as §3
[28] = test system: Enterococcus faecalis; assay: Antibacterial activity against Enterococcus faecalis isolated from human incubated for 24 hrs followed by serial sub-cultivation for 24 hrs by microdilution; format: functional; in short: as §3
[29] = test system: Escherichia coli; assay: Antibacterial activity against Escherichia coli ATCC 35210 incubated for 24 hrs followed by serial sub-cultivation for 24 hrs by microdilution; format: functional; details: ATCC 35210, 24 h; in short: as §3
[30] = test system: Talaromyces funiculosus; assay: Ratio of bifonazole to compound for Penicillium funiculosum ATCC 36839; format: functional
[31] = test system: Staphylococcus aureus; assay: Antibacterial activity against Staphylococcus aureus ATCC 6538 incubated for 24 hrs followed by serial sub-cultivation for 24 hrs by microdilution method; format: functional; details: ATCC 6538, 24 h; in short: as §3
[32] = test system: Staphylococcus aureus; assay: Antibacterial activity against Staphylococcus aureus ATCC 6538 after 24 hrs by microdilution method; format: functional; details: ATCC 6538, 24 h; in short: as §4
[33] = test system: Pseudomonas aeruginosa; assay: Antibacterial activity against Pseudomonas aeruginosa ATCC 27853 after 24 hrs by microdilution method; format: functional; details: ATCC 27853, 24 h; in short: as §4
[34] = test system: Enterococcus faecalis; assay: Antibacterial activity against Enterococcus faecalis isolated from human after 24 hrs by microdilution method; format: functional; in short: as §4
[35] = test system: Aspergillus flavus; assay: Antifungal activity against Aspergillus flavus ATCC 9643 after 72 hrs by serial dilution technique; format: functional; details: ATCC 9643, 72 h; in short: as §2
[36] = test system: Bacillus cereus; assay: Antibacterial activity against clinical isolate of Bacillus cereus incubated for 24 hrs followed by serial sub-cultivation for 24 hrs by microdilution; format: functional; in short: as §3
[37] = test system: Pseudomonas aeruginosa; assay: Antibacterial activity against Pseudomonas aeruginosa ATCC 27853 incubated for 24 hrs followed by serial sub-cultivation for 24 hrs by microdilution; format: functional; details: ATCC 27853, 24 h; in short: as §3
[38] = test system: Aspergillus fumigatus; assay: Antifungal activity against Aspergillus fumigatus isolated from human incubated for 72 hrs followed by serial sub-cultivation for 72 hrs by serial dilution technique; format: functional; in short: as §1
[39] = test system: Penicillium ochrochloron; assay: Antifungal activity against Penicillium ochrochloron ATCC 9112 incubated for 72 hrs followed by serial sub-cultivation for 72 hrs by serial dilution technique; format: functional; details: ATCC 9112, 72 h; in short: as §1
[40] = test system: Talaromyces funiculosus; assay: Antifungal activity against Penicillium funiculosum ATCC 36839 incubated for 72 hrs followed by serial sub-cultivation for 72 hrs by serial dilution technique; format: functional; details: ATCC 36839, 72 h; in short: as §1
[41] = test system: Aspergillus niger; assay: Antifungal activity against Aspergillus niger ATCC 6275 after 72 hrs by serial dilution technique; format: functional; details: ATCC 6275, 72 h; in short: as §2
[42] = test system: Talaromyces funiculosus; assay: Antifungal activity against Penicillium funiculosum ATCC 36839 after 72 hrs by serial dilution technique; format: functional; details: ATCC 36839, 72 h; in short: as §2
[43] = test system: Listeria monocytogenes; assay: Antibacterial activity against Listeria monocytogenes NCTC 7973 after 24 hrs by microdilution method; format: functional; details: NCTC 7973, 24 h; in short: as §4

CNc1nc(C)c(C(=O)/C=C/c2cccc(C)c2)s1
55.1 µM: MIC [14] | MIC [24] | MIC [34]
36.8 µM: MIC [4] | MIC [5] | MIC [7] | MIC [22] | MIC [35] | MIC [42]
91.9 µM: MFC [9] | MBC [11] | MBC [23] | MBC [36] | MBC [37]
37.8 µM: MIC [41]
10: Ratio [1] | Ratio [2] | Ratio [6] | Ratio [10] | Ratio [16] | Ratio [17] | Ratio [20] | Ratio [21] | Ratio [25] | Ratio [26] | Ratio [30]
73.5 µM: MFC [3] | MFC [8] | MFC [12] | MFC [13] | MIC [15] | MIC [18] | MIC [19] | MBC [28] | MBC [29] | MIC [32] | MIC [33] | MFC [38] | MFC [39] | MFC [40]
110 µM: MBC [27] | MBC [31] | MIC [43]

CCNc1nc(C)c(C(=O)/C=C/c2ccccc2)s1
36.8 µM: MIC [4] | MIC [7] | MIC [14] | MIC [18] | MIC [22] | MIC [42]
10: Ratio [1] | Ratio [2] | Ratio [6] | Ratio [10] | Ratio [16] | Ratio [17] | Ratio [20] | Ratio [21] | Ratio [25] | Ratio [26] | Ratio [30]
73.5 µM: MFC [3] | MIC [5] | MFC [8] | MFC [12] | MIC [19] | MIC [24] | MBC [28] | MIC [32] | MIC [33] | MIC [35] | MBC [36] | MBC [37] | MFC [38] | MFC [39] | MFC [40]
55.1 µM: MIC [34] | MIC [41]
110 µM: MBC [23] | MBC [27] | MBC [29] | MBC [31] | MIC [43]
91.9 µM: MFC [9] | MBC [11] | MFC [13] | MIC [15]

CNc1nc(C)c(C(=O)/C=C/c2cccc(Br)c2)s1
89 µM: MBC [27] | MIC [43]
74.2 µM: MFC [9] | MBC [11] | MIC [24] | MBC [28] | MBC [29] | MBC [31] | MIC [33] | MIC [34] | MBC [36] | MBC [37]
29.7 µM: MIC [4] | MIC [5] | MIC [7] | MIC [22] | MIC [35] | MIC [42]
59.3 µM: MFC [3] | MFC [8] | MFC [12] | MFC [13] | MIC [18] | MBC [23] | MIC [32] | MFC [38] | MFC [39] | MFC [40]
14.8 µM: MIC [15]
10: Ratio [1] | Ratio [2] | Ratio [6] | Ratio [10] | Ratio [16] | Ratio [17] | Ratio [20] | Ratio [21] | Ratio [25] | Ratio [26] | Ratio [30]
44.5 µM: MIC [14] | MIC [41]
99.3 µM: MIC [19]
